Legend:
[1] = system: Rattus norvegicus; test: Biodistribution of [18F]AFP in rat hypothalamus at 120 min postinjection in vivo; assay type: ADME, organism-based; settings: 2 h
[2] = system: Rattus norvegicus; test: Biodistribution of [18F]AFP in rat frontal cortex at 10 min postinjection in vivo; assay type: ADME, organism-based
[3] = system: Rattus norvegicus; test: Biodistribution of [18F]-AFP in rat frontal cortex at 30 min postinjection in vivo; assay type: ADME, organism-based; settings: 0.5 h
Procedure, shortened: (§1)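 Male Sprague-Dawley rats, three per time point, received the F-18 radioligand in saline (~20 µCi per rat at injection) by tail vein. Under CO2 anesthesia they were decapitated at 10, 30, 60, 90 or 120 min. Blood and dissected brain regions were weighed and gamma counted. Activity was decay-corrected, and injected dose was corrected for tail residual activity. Uptake was expressed as %ID/g versus injectate standards, mean ± SD.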

[4] = system: Rattus norvegicus; test: Biodistribution of [18F]-AFP in rat frontal cortex at 60 min postinjection in vivo; assay type: ADME, organism-based; settings: 1 h; procedure, shortened: as §1
[5] = system: Rattus norvegicus; test: Biodistribution of [18F]AFP in rat frontal cortex at 90 min postinjection in vivo; assay type: ADME, organism-based; settings: 1.5 h
[6] = system: Rattus norvegicus; test: Biodistribution of [18F]AFP in rat frontal cortex at 120 min postinjection in vivo; assay type: ADME, organism-based; settings: 2 h
[7] = system: Rattus norvegicus; test: Biodistribution of [18F]AFP in rat blood at 30 min postinjection in vivo; assay type: ADME, organism-based; settings: 0.5 h
[8] = system: Rattus norvegicus; test: Biodistribution of [18F]AFP in rat blood at 60 min postinjection in vivo; assay type: ADME, organism-based; settings: 1 h
[9] = system: Rattus norvegicus; test: Biodistribution of [18F]AFP in rat blood at 90 min postinjection in vivo; assay type: ADME, organism-based; settings: 1.5 h
[10] = system: Rattus norvegicus; test: Biodistribution of [18F]AFP in rat striatum 60 min postinjection in vivo; assay type: ADME, organism-based; settings: 1 h
[11] = system: Rattus norvegicus; test: Biodistribution of [18F]-AFP in rat blood at 120 min postinjection in vivo; assay type: ADME, organism-based; settings: 2 h; procedure, shortened: as §1
[12] = system: Rattus norvegicus; test: Biodistribution of [18F]AFP in rat striatum at 10 min postinjection in vivo; assay type: ADME, organism-based
[13] = system: Rattus norvegicus; test: Biodistribution of [18F]AFP in rat striatum at 30 min postinjection in vivo; assay type: ADME, organism-based; settings: 0.5 h
[14] = species on record: Rattus norvegicus; test: Specific binding of [18F]AFA in striatum of rat pretreated with compound 7f; n=3; assay type: functional
[15] = species on record: Rattus norvegicus; test: Specific binding of [18F]AFA in thalamus of rat pretreated with compound 7f; n=3; assay type: functional
[16] = species on record: Rattus norvegicus; test: Specific binding of [18F]AFA in hippocampus of rat pretreated with compound 7f; n=3; assay type: functional
[17] = species on record: Rattus norvegicus; test: Specific binding of [18F]AFA in hypothalamus of rat pretreated with compound 7f; n=3; assay type: functional
[18] = species on record: Rattus norvegicus; test: Specific binding of [18F]-AFA in frontal cortex of rat pretreated with compound 7f; n=3; assay type: functional
[19] = system: Rattus norvegicus; test: Biodistribution of [18F]AFP in rat hypothalamus at 30 min postinjection in vivo; assay type: ADME, organism-based; settings: 0.5 h
[20] = system: Rattus norvegicus; test: Biodistribution of [18F]AFP in rat hypothalamus at 60 min postinjection in vivo; assay type: ADME, organism-based; settings: 1 h
[21] = system: Rattus norvegicus; test: Biodistribution of [18F]AFP in rat hypothalamus at 90 min postinjection in vivo; assay type: ADME, organism-based; settings: 1.5 h
[22] = system: Rattus norvegicus; test: Biodistribution of [18F]AFP in rat blood at 10 min postinjection in vivo; assay type: ADME, organism-based
[23] = system: Rattus norvegicus; test: Biodistribution of [18F]-AFP in rat cerebellum at 30 min postinjection in vivo; assay type: ADME, organism-based; settings: 0.5 h; procedure, shortened: as §1
[24] = system: Rattus norvegicus; test: Biodistribution of [18F]AFP in rat cerebellum at 60 min postinjection in vivo; assay type: ADME, organism-based; settings: 1 h
[25] = system: Rattus norvegicus; test: Biodistribution of [18F]AFP in rat cerebellum at 90 min postinjection in vivo; assay type: ADME, organism-based; settings: 1.5 h
[26] = system: Rattus norvegicus; test: Biodistribution of [18F]AFP in rat cerebellum at 120 min postinjection in vivo; assay type: ADME, organism-based; settings: 2 h
[27] = system: Rattus norvegicus; test: Biodistribution of [18F]-AFP in rat hippocampus at 10 min postinjection in vivo; assay type: ADME, organism-based; procedure, shortened: as §1
[28] = system: Rattus norvegicus; test: Biodistribution of [18F]AFP in rat hippocampus at 30 min postinjection in vivo; assay type: ADME, organism-based; settings: 0.5 h
[29] = system: Rattus norvegicus; test: Biodistribution of [18F]-AFP in rat hippocampus at 60 min postinjection in vivo; assay type: ADME, organism-based; settings: 1 h; procedure, shortened: as §1
[30] = system: Rattus norvegicus; test: Biodistribution of [18F]AFP in rat hippocampus at 90 min postinjection in vivo; assay type: ADME, organism-based; settings: 1.5 h
[31] = system: Rattus norvegicus; test: Biodistribution of [18F]AFP in rat hippocampus at 120 min postinjection in vivo; assay type: ADME, organism-based; settings: 2 h
[32] = system: Rattus norvegicus; test: Biodistribution of [18F]AFP in rat hypothalamus at 10 min postinjection in vivo; assay type: ADME, organism-based
[33] = system: Rattus norvegicus; test: Biodistribution of [18F]AFP in rat striatum at 90 min postinjection in vivo; assay type: ADME, organism-based; settings: 1.5 h
[34] = system: Rattus norvegicus; test: Biodistribution of [18F]AFP in rat thalamus at 10 min postinjection in vivo; assay type: ADME, organism-based
[35] = system: Rattus norvegicus; test: Biodistribution of [18F]AFP in rat thalamus at 60 min postinjection in vivo; assay type: ADME, organism-based; settings: 1 h
[36] = system: Rattus norvegicus; test: Biodistribution of [18F]AFP in rat thalamus at 90 min postinjection in vivo; assay type: ADME, organism-based; settings: 1.5 h
[37] = system: Rattus norvegicus; test: Biodistribution of [18F]AFP in rat striatum at 120 min postinjection in vivo; assay type: ADME, organism-based; settings: 2 h
[38] = system: Rattus norvegicus; test: Biodistribution of [18F]AFP in rat thalamus at 120 min postinjection in vivo; assay type: ADME, organism-based; settings: 2 h
[39] = system: Rattus norvegicus; test: Biodistribution of [18F]AFP in rat thalamus at 30 min postinjection in vivo; assay type: ADME, organism-based; settings: 0.5 h
[40] = system: Rattus norvegicus; test: Biodistribution of [18F]-AFP in rat cerebellum at 10 min postinjection in vivo; assay type: ADME, organism-based; procedure, shortened: as §1

Biodistribution [1]: 0.1 %ID/g
Biodistribution [2]: 0.47 %ID/g
Biodistribution [3]: 0.21 %ID/g
Biodistribution [4]: 0.12 %ID/g
Biodistribution [5]: 0.05 %ID/g
Biodistribution [6]: 0.08 %ID/g
Biodistribution [7]: 0.15 %ID/g
Biodistribution [8]: 0.14 %ID/g
Biodistribution [9]: 0.08 %ID/g
Biodistribution [10]: 0.11 %ID/g
Biodistribution [11]: 0.04 %ID/g
Biodistribution [12]: 0.41 %ID/g
Biodistribution [13]: 0.21 %ID/g
Biodistribution [19]: 0.21 %ID/g
Biodistribution [20]: 0.13 %ID/g
Biodistribution [21]: 0.1 %ID/g
Biodistribution [22]: 0.18 %ID/g
Biodistribution [23]: 0.14 %ID/g
Biodistribution [24]: 0.07 %ID/g
Biodistribution [25]: 0.03 %ID/g
Biodistribution [26]: 0.03 %ID/g
Biodistribution [27]: 0.36 %ID/g
Biodistribution [28]: 0.19 %ID/g
Biodistribution [29]: 0.13 %ID/g
Biodistribution [30]: 0.07 %ID/g
Biodistribution [31]: 0.08 %ID/g
Biodistribution [32]: 0.42 %ID/g
Biodistribution [33]: 0.08 %ID/g
Biodistribution [34]: 0.44 %ID/g
Biodistribution [35]: 0.16 %ID/g
Biodistribution [36]: 0.1 %ID/g
Biodistribution [37]: 0.08 %ID/g
Biodistribution [38]: 0.1 %ID/g
Biodistribution [39]: 0.28 %ID/g
Biodistribution [40]: 0.31 %ID/g
SMILES: CN(C)Cc1ccccc1Sc1ccc(CCC[18F])cc1N
Specific binding [14]: 0.07 %ID/g
Specific binding [15]: 0.35 %ID/g
Specific binding [16]: 0.03 %ID/g
Specific binding [17]: 0.26 %ID/g
Specific binding [18]: 0.05 %ID/g
